# Activity calls are given as the source filed them. The rule behind the calls is not given here.
# Legend:
# PC-12 [1] = assay: Neuroprotective activity in rat differentiated PC12 cells assessed protection against hypoglycemia and serum limitation-induced decrease in cell viability at 40 uM after 24 hrs by MTT assay; assay type: functional
# Method in brief: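 NGF-differentiated PC12 cells (50 ng/ml every other day, 6 days) pretreated with 8, 40 or 200 µM for 24 h. Insult: 24 h in glucose-free DMEM with 1% horse serum and 1% FBS, compound kept. MTT added to 0.5 mg/ml for 4 h at 37 °C, formazan dissolved in 20% SDS, absorbance read at 570 nm. Viability given as % of unstressed control. Three independent experiments, each in triplicate.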
# PC-12 [2] = assay: Neuroprotective activity in rat differentiated PC12 cells assessed reversal of hypoglycemia and serum limitation-induced mitochondrial membrane potential at 40 uM after 24 hrs using Rhodamine dye by confocal microscopic analysis; assay type: functional
# Method in brief: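 Differentiated PC12 cells given 24 h pretreatment, then 24 h in glucose-free DMEM with 1% horse serum and 1% FBS. Rhodamine 123 added to 2 µM final for 30 min at 37 °C. Cells fixed in 4% paraformaldehyde and imaged by confocal microscopy (ex 488, em 530 nm, ×400). Fluorescence intensity given as % of control. Three independent experiments in triplicate.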
# PC-12 [3] = assay: Neuroprotective activity in rat differentiated PC12 cells assessed reduction of hypoglycemia and serum limitation-induced caspase 3 activity at 40 uM after 24 hrs by colorimetric assay relative to control; assay type: functional
# Method in brief: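 Treatment: NGF-differentiated PC12 cells preincubated 24 h, then 24 h of hypoglycemia and serum limitation. Lysates spun at 12,000 g for 10 min, protein measured by Bradford. Lysate incubated with reaction buffer and Ac-DEVD-pNA (10 µl of a 2 mM stock) for 4 h at 37 °C. pNA release read at 405 nm, expressed as % of control.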
# PC-12 [4] = assay: Neuroprotective activity in rat differentiated PC12 cells assessed protection against hypoglycemia and serum limitation-induced late stage of apoptosis at 40 uM after 24 hrs using annexin V/propidium iodide double staining by flow cytometry; assay type: functional, cell-based
# Method in brief: (§1)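 Differentiated PC12 cells pretreated 24 h, then 24 h of glucose-free DMEM with 1% horse and 1% fetal serum. Harvested cells resuspended at 1 × 10⁶/ml in binding buffer (10 mM HEPES, 140 mM NaCl, 2.5 mM CaCl₂). FITC-annexin V and PI added, 15 min in the dark at room temperature, analysed by flow cytometry within 1 h. Three independent experiments in triplicate.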
# PC-12 [5] = assay: Neuroprotective activity in rat differentiated PC12 cells assessed protection against hypoglycemia and serum limitation-induced early stage of apoptosis at 40 uM after 24 hrs using annexin V/propidium iodide double staining by flow cytometry; assay type: functional; method in brief: as §1
# PC-12 [6] = assay: Neuroprotective activity in rat differentiated PC12 cells assessed protection against hypoglycemia and serum limitation-induced apoptosis at 40 uM after 24 hrs by Hoechst 33342 staining analysis; assay type: functional
# Method in brief: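 PC12 cells kept in high-glucose DMEM with 10% horse serum and 5% FBS, differentiated with NGF (50 ng/ml) every other day for 6 days. Pretreated 24 h, then glucose-free DMEM with 1% horse and 1% fetal serum for 24 h with compound kept. Cells fixed in 4% paraformaldehyde, stained with Hoechst 33342 (5 µg/ml, 37 °C, 10 min). Condensed or fragmented nuclei counted under UV fluorescence as a fraction of total cells. Three independent experiments in triplicate.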
Compound,Activity (PC-12 [1]),Activity (PC-12 [2]),fold change (FC) (PC-12 [3]),Activity (PC-12 [4]),Activity (PC-12 [5]),Activity (PC-12 [6])
CC(=O)N[C@H]1[C@H](OCCc2ccccc2)O[C@H](CO)[C@@H](O)[C@@H]1O,inactive,–,–,–,–,–
CC(=O)N[C@H]1[C@H](OCCCc2ccc(O)cc2)O[C@H](CO)[C@@H](O)[C@@H]1O,Active,–,–,–,–,–
COc1cc(CO[C@@H]2O[C@H](CO)[C@@H](O)[C@H](O)[C@H]2NC(C)=O)cc(OC)c1,Active,–,–,–,–,–
CC(=O)N[C@H]1[C@H](OCc2ccc(O)cc2)O[C@H](CO)[C@@H](O)[C@@H]1O,60.65%,–,–,–,–,–
CC(=O)N[C@H]1[C@H](OCCc2ccc(O)cc2)O[C@H](CO)[C@@H](O)[C@@H]1O,65.36%,–,–,–,–,–
COc1ccc(CCCO[C@@H]2O[C@H](CO)[C@@H](O)[C@H](O)[C@H]2NC(C)=O)cc1,80.41%,79.05%,1.69,inactive,15.51%,7.12%
CC(=O)N[C@H]1[C@H](OCc2ccccc2)O[C@H](CO)[C@@H](O)[C@@H]1O,inactive,–,–,–,–,–
OC[C@H]1O[C@@H](OCCc2ccc(O)cc2)[C@H](O)[C@@H](O)[C@@H]1O [SALIDROSIDE],65.62%,71.43%,1.97,inactive,17.56%,8.31%
COc1cc(CCCO[C@@H]2O[C@H](CO)[C@@H](O)[C@H](O)[C@H]2NC(C)=O)ccc1O,62.38%,–,–,–,–,–
CC(=O)N[C@H]1[C@H](OCc2cccc(O)c2)O[C@H](CO)[C@@H](O)[C@@H]1O,Active,–,–,–,–,–
COc1cc(CO[C@@H]2O[C@H](CO)[C@@H](O)[C@H](O)[C@H]2NC(C)=O)ccc1O,65.9%,–,–,–,–,–
COc1ccc(CCO[C@@H]2O[C@H](CO)[C@@H](O)[C@H](O)[C@H]2NC(C)=O)cc1,86.62%,82.86%,1.55,inactive,11.21%,5.9%
